Among the data in ChEMBL document CHEMBL1122273, “5-sulfamoylorthanilic acids, a sulfonamide series with salidiuretic activity” (J Med Chem, 1983) are Diuretic activity and Saluretic activity values, retold here.

For assay [1], the species on record is Rattus norvegicus. The experiment in a line: Diuretic activity in the rats, determined by a modified Lipschitz test. The assay is classed as functional, Urine. Put shortly: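 Modified Lipschitz test: rats deprived of water 24 h, grouped in threes of similar weight in diuresis funnels. Oral dose of 50 mg/kg, suspended in 2% starch solution, by stomach tube.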

The species entered for assay [2] is Rattus norvegicus. The experiment in a line: Saluretic activity in the rat measured as concentration of chloride in urine. The assay is classed as functional. Put shortly: (§1)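 Rats deprived of food 24 h, water ad libitum, dosed 50 mg/kg by stomach tube as suspension in 2% starch, no extra water load. Groups of three in diuresis funnels; urine over first 5 h collected. Na⁺ and K⁺ by flame photometry, Cl⁻ argentometrically; expressed as mequiv/kg.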

The species named for assay [3] is Rattus norvegicus. The experiment in a line: Saluretic activity in the rat measured as concentration of K+ in urine. The assay is classed as functional. Put shortly:
as §1

The species named for assay [4] is Rattus norvegicus. The experiment in a line: Saluretic activity in the rat measured as concentration of Na+ in urine. The assay is classed as functional. Summed up: as §1

In turn, `CNS(=O)(=O)c1cc(S(=O)(=O)[O-])c(NCc2ccco2)cc1Oc1ccccc1.[K+]` yielded a Diuretic activity in the assay listed under Rattus norvegicus [1] of 1.6 mL/kg. The Saluretic activity amounted to 1 m equiv 5hr-1 kg-1 in the assay filed under Rattus norvegicus [2], 0.8 m equiv 5hr-1 kg-1 in the assay filed under Rattus norvegicus [3] and 0.8 m equiv 5hr-1 kg-1 in the assay listed under Rattus norvegicus [4].
`N.NS(=O)(=O)c1cc(S(=O)(=O)O)c(NCc2ccco2)cc1Oc1ccccc1` returned a Diuretic activity in the assay listed under Rattus norvegicus [1] of 4.2 mL/kg. Moreover, the Saluretic activity stood at 8.7 m equiv 5hr-1 kg-1 in the assay listed under Rattus norvegicus [2], 2.4 m equiv 5hr-1 kg-1 in the assay filed under Rattus norvegicus [3] and 6.6 m equiv 5hr-1 kg-1 in the assay listed under Rattus norvegicus [4].
The compound `NS(=O)(=O)c1cc(S(=O)(=O)[O-])c(NCc2ccco2)cc1Oc1ccccc1.[K+]` showed a Diuretic activity in the assay listed under Rattus norvegicus [1] of 1.8 mL/kg. Further, the Saluretic activity in the assay listed under Rattus norvegicus [2] is recorded as 7.1 m equiv 5hr-1 kg-1; in the assay listed under Rattus norvegicus [3] it was 1.5 m equiv 5hr-1 kg-1; in the assay filed under Rattus norvegicus [4], 5 m equiv 5hr-1 kg-1.
`NS(=O)(=O)c1cc(S(=O)(=O)[O-])c(S(=O)(=O)C2CCCCC2)cc1NCc1ccco1.[Na+]` gave a Diuretic activity in the assay listed under Rattus norvegicus [1] of 0.8 mL/kg. For the same compound, the Saluretic activity turned out to be 1 m equiv 5hr-1 kg-1 in the assay filed under Rattus norvegicus [2], 1.1 m equiv 5hr-1 kg-1 in the assay listed under Rattus norvegicus [3] and 0.4 m equiv 5hr-1 kg-1 in the assay listed under Rattus norvegicus [4].
Take `C1CCC(NC2CCCCC2)CC1.NS(=O)(=O)c1cc(S(=O)(=O)O)c(NCc2ccco2)cc1Oc1ccccc1`: the Diuretic activity in the assay listed under Rattus norvegicus [1] was found to be 0.9 mL/kg. The Saluretic activity in the assay listed under Rattus norvegicus [2] was 0.8 m equiv 5hr-1 kg-1; in the assay filed under Rattus norvegicus [3], 1 m equiv 5hr-1 kg-1; in the assay listed under Rattus norvegicus [4] it was 0.7 m equiv 5hr-1 kg-1.
Taken in the same sequence, the figures for `NS(=O)(=O)c1cc(S(=O)(=O)[O-])c(N(Cc2ccccc2)Cc2ccccc2)cc1Cl.[Na+]` were 0.7 mL/kg, 0.9 m equiv 5hr-1 kg-1, 0.8 m equiv 5hr-1 kg-1 and 0.3 m equiv 5hr-1 kg-1.
In turn, `CC(C)(C)S(=O)(=O)c1cc(NCc2ccco2)c(S(=O)(=O)[O-])cc1S(N)(=O)=O.[K+]` came in with a Diuretic activity in the assay listed under Rattus norvegicus [1] of 2.5 mL/kg. Moreover, the Saluretic activity in the assay filed under Rattus norvegicus [2] was determined as 4.3 m equiv 5hr-1 kg-1; in the assay filed under Rattus norvegicus [3], 1.8 m equiv 5hr-1 kg-1; in the assay filed under Rattus norvegicus [4], 3.3 m equiv 5hr-1 kg-1.
Consider `NS(=O)(=O)c1cc(S(=O)(=O)[O-])c(NCc2ccco2)cc1S(=O)(=O)C1CCCCCC1.[Na+]`, for which the Diuretic activity in the assay filed under Rattus norvegicus [1] turned out to be 4 mL/kg. The Saluretic activity stood at 9.9 m equiv 5hr-1 kg-1 in the assay filed under Rattus norvegicus [2], 2.8 m equiv 5hr-1 kg-1 in the assay filed under Rattus norvegicus [3] and 8.9 m equiv 5hr-1 kg-1 in the assay listed under Rattus norvegicus [4].
For the compound `NS(=O)(=O)c1cc(S(=O)(=O)[O-])c(NCc2ccco2)cc1Oc1ccc(Cl)cc1.[K+]`, the Diuretic activity in the assay listed under Rattus norvegicus [1] amounted to 2.2 mL/kg. In addition, the Saluretic activity came out at 6.4 m equiv 5hr-1 kg-1 in the assay listed under Rattus norvegicus [2], 2 m equiv 5hr-1 kg-1 in the assay listed under Rattus norvegicus [3] and 5.1 m equiv 5hr-1 kg-1 in the assay listed under Rattus norvegicus [4].
Consider `CN(Cc1ccco1)c1cc(Oc2ccccc2)c(S(N)(=O)=O)cc1S(=O)(=O)[O-].[K+]`, for which the Diuretic activity in the assay filed under Rattus norvegicus [1] came to 1.3 mL/kg. Moreover, the Saluretic activity worked out at 1.7 m equiv 5hr-1 kg-1 in the assay filed under Rattus norvegicus [2], 1.5 m equiv 5hr-1 kg-1 in the assay filed under Rattus norvegicus [3] and 0.3 m equiv 5hr-1 kg-1 in the assay listed under Rattus norvegicus [4].
On the same counts, the results for `CN(c1ccccc1)c1cc(NCc2ccco2)c(S(=O)(=O)[O-])cc1S(=O)(=O)N(C)C.[K+]` are 1.6 mL/kg, 1.5 m equiv 5hr-1 kg-1, 1.2 m equiv 5hr-1 kg-1 and 1 m equiv 5hr-1 kg-1.
`NS(=O)(=O)c1cc(S(=O)(=O)[O-])c(NCc2ccco2)cc1S(=O)(=O)Cc1ccccc1.[K+]` had a Diuretic activity in the assay filed under Rattus norvegicus [1] of 1 mL/kg. The Saluretic activity in the assay filed under Rattus norvegicus [2] is 0.7 m equiv 5hr-1 kg-1; in the assay filed under Rattus norvegicus [3], 0.6 m equiv 5hr-1 kg-1; in the assay filed under Rattus norvegicus [4], 0.8 m equiv 5hr-1 kg-1.
In the assay listed under Rattus norvegicus [1], `NS(=O)(=O)c1cc(S(=O)(=O)[O-])c(NCc2ccco2)cc1Nc1ccc(Cl)cc1.[Na+]` came in with a Diuretic activity of 0.4 mL/kg. In addition, the Saluretic activity in the assay filed under Rattus norvegicus [2] worked out at 0.5 m equiv 5hr-1 kg-1; in the assay listed under Rattus norvegicus [3], 0.4 m equiv 5hr-1 kg-1; in the assay listed under Rattus norvegicus [4], 0.4 m equiv 5hr-1 kg-1.
Compound `NS(=O)(=O)c1cc(S(=O)(=O)[O-])c(NCc2ccncc2)cc1Cl.[Na+]` came in with a Diuretic activity in the assay filed under Rattus norvegicus [1] of 0.2 mL/kg. Besides, the Saluretic activity is on record as 0.1 m equiv 5hr-1 kg-1 in the assay filed under Rattus norvegicus [2], 0.4 m equiv 5hr-1 kg-1 in the assay listed under Rattus norvegicus [3] and 0.1 m equiv 5hr-1 kg-1 in the assay listed under Rattus norvegicus [4].
`CN(Cc1ccco1)c1cc(Cl)c(S(N)(=O)=O)cc1S(=O)(=O)[O-].[Na+]` displayed a Diuretic activity in the assay listed under Rattus norvegicus [1] of 0.8 mL/kg. For the same compound, the Saluretic activity in the assay filed under Rattus norvegicus [2] worked out at 0.8 m equiv 5hr-1 kg-1; in the assay listed under Rattus norvegicus [3], 0.5 m equiv 5hr-1 kg-1; in the assay listed under Rattus norvegicus [4], 0.8 m equiv 5hr-1 kg-1.
For the compound `NCc1ccco1.NS(=O)(=O)c1cc(S(=O)(=O)O)c(NCc2ccco2)cc1Cl`, the Diuretic activity in the assay filed under Rattus norvegicus [1] was determined as 3.2 mL/kg. Also, the Saluretic activity in the assay listed under Rattus norvegicus [2] turned out to be 7.2 m equiv 5hr-1 kg-1; in the assay filed under Rattus norvegicus [3] it was 2.3 m equiv 5hr-1 kg-1; in the assay listed under Rattus norvegicus [4], 6.3 m equiv 5hr-1 kg-1.
With `CCCCCCS(=O)(=O)c1cc(NCc2ccco2)c(S(=O)(=O)[O-])cc1S(N)(=O)=O.[Na+]`, the Diuretic activity in the assay filed under Rattus norvegicus [1] worked out at 0.7 mL/kg. The figures for the Saluretic activity in the assay listed under Rattus norvegicus [2], in the assay listed under Rattus norvegicus [3] and in the assay listed under Rattus norvegicus [4] were 1.2 m equiv 5hr-1 kg-1, 1.9 m equiv 5hr-1 kg-1 and 1.1 m equiv 5hr-1 kg-1, respectively.
On the same counts, the results for `CCC(C)S(=O)(=O)c1cc(NCc2ccco2)c(S(=O)(=O)[O-])cc1S(N)(=O)=O.[Na+]` (stereo not given) are 4.5 mL/kg, 8.5 m equiv 5hr-1 kg-1, 1.9 m equiv 5hr-1 kg-1 and 6.7 m equiv 5hr-1 kg-1.
In the assay filed under Rattus norvegicus [1], `CCCS(=O)(=O)c1cc(NCc2ccco2)c(S(=O)(=O)[O-])cc1S(N)(=O)=O.[Na+]` had a Diuretic activity of 2.9 mL/kg. Further, the Saluretic activity is 2.4 m equiv 5hr-1 kg-1 in the assay listed under Rattus norvegicus [2], 1.3 m equiv 5hr-1 kg-1 in the assay listed under Rattus norvegicus [3] and 1.8 m equiv 5hr-1 kg-1 in the assay listed under Rattus norvegicus [4].
`CCN(c1ccccc1)c1cc(NCc2ccco2)c(S(=O)(=O)[O-])cc1S(N)(=O)=O.[Na+]` had a Diuretic activity in the assay listed under Rattus norvegicus [1] of 0.8 mL/kg. The Saluretic activity came out at 0.3 m equiv 5hr-1 kg-1 in the assay listed under Rattus norvegicus [2], 1 m equiv 5hr-1 kg-1 in the assay filed under Rattus norvegicus [3] and 0.4 m equiv 5hr-1 kg-1 in the assay listed under Rattus norvegicus [4].
On the same counts, the results for `NS(=O)(=O)c1cc(S(=O)(=O)[O-])c(NCc2ccc3c(c2)OCO3)cc1Cl.[Na+]` are 0.4 mL/kg, 0.3 m equiv 5hr-1 kg-1, 0.3 m equiv 5hr-1 kg-1 and 0.4 m equiv 5hr-1 kg-1.
`Cc1cccc(Oc2cc(NCc3ccco3)c(S(=O)(=O)[O-])cc2S(N)(=O)=O)c1.[K+]` gave a Diuretic activity in the assay filed under Rattus norvegicus [1] of 4.4 mL/kg. In addition, the Saluretic activity stood at 7.9 m equiv 5hr-1 kg-1 in the assay filed under Rattus norvegicus [2], 2.2 m equiv 5hr-1 kg-1 in the assay filed under Rattus norvegicus [3] and 6.7 m equiv 5hr-1 kg-1 in the assay listed under Rattus norvegicus [4].
On the same counts, the results for `NS(=O)(=O)c1cc(S(=O)(=O)[O-])c(Oc2ccccc2)cc1NCc1ccco1.[K+]` are 0.8 mL/kg, 0.8 m equiv 5hr-1 kg-1, 1 m equiv 5hr-1 kg-1 and 0.8 m equiv 5hr-1 kg-1.
Taken in the same sequence, the figures for `NS(=O)(=O)c1cc(S(=O)(=O)[O-])c(NCC2CCCO2)cc1Cl.[Na+]` (stereo not given) were 0.4 mL/kg, 0.5 m equiv 5hr-1 kg-1, 0.4 m equiv 5hr-1 kg-1 and 0.4 m equiv 5hr-1 kg-1.
Turning to `NS(=O)(=O)c1cc(S(=O)(=O)[O-])c(NCc2ccco2)cc1Nc1ccccc1Cl.[Na+]`, in the assay filed under Rattus norvegicus [1], the Diuretic activity was 1.1 mL/kg. The Saluretic activity came out at 0.6 m equiv 5hr-1 kg-1 in the assay listed under Rattus norvegicus [2], 0.8 m equiv 5hr-1 kg-1 in the assay listed under Rattus norvegicus [3] and 0.3 m equiv 5hr-1 kg-1 in the assay filed under Rattus norvegicus [4].
On the same counts, the results for `NC(N)=NC(=O)c1nc(Cl)c(N)nc1N.NS(=O)(=O)c1cc(S(=O)(=O)O)c(NCc2ccco2)cc1Oc1ccccc1` are 1.9 mL/kg, 2.7 m equiv 5hr-1 kg-1, 0.3 m equiv 5hr-1 kg-1 and 3.7 m equiv 5hr-1 kg-1.
On the same counts, the results for `CC(C)CS(=O)(=O)c1cc(NCc2ccco2)c(S(=O)(=O)[O-])cc1S(N)(=O)=O.[Na+]` are 2.8 mL/kg, 8.1 m equiv 5hr-1 kg-1, 2.5 m equiv 5hr-1 kg-1 and 7.6 m equiv 5hr-1 kg-1.
Take `CCOCCNc1cc(Cl)c(S(N)(=O)=O)cc1S(=O)(=O)[O-].[Na+]`: the Diuretic activity in the assay filed under Rattus norvegicus [1] turned out to be 0.4 mL/kg. The Saluretic activity in the assay filed under Rattus norvegicus [2], in the assay filed under Rattus norvegicus [3] and in the assay filed under Rattus norvegicus [4] was 0.2 m equiv 5hr-1 kg-1 throughout.
Turning to `NS(=O)(=O)c1cc(S(=O)(=O)[O-])c(Cl)cc1NCc1ccco1.[Na+]`, the Diuretic activity in the assay filed under Rattus norvegicus [1] amounted to 0.5 mL/kg. Moreover, the Saluretic activity in the assay filed under Rattus norvegicus [2] came to 1 m equiv 5hr-1 kg-1; in the assay filed under Rattus norvegicus [3], 0.9 m equiv 5hr-1 kg-1; in the assay filed under Rattus norvegicus [4], 0.5 m equiv 5hr-1 kg-1.
Compound `Cc1ccc(N(C)c2cc(NCc3ccco3)c(S(=O)(=O)[O-])cc2S(N)(=O)=O)cc1.[Na+]` displayed a Diuretic activity in the assay listed under Rattus norvegicus [1] of 1.2 mL/kg. Moreover, the Saluretic activity in the assay filed under Rattus norvegicus [2] came out at 2.3 m equiv 5hr-1 kg-1; in the assay listed under Rattus norvegicus [3], 1.9 m equiv 5hr-1 kg-1; in the assay listed under Rattus norvegicus [4], 1.6 m equiv 5hr-1 kg-1.
